# Test results reported in ChEMBL document CHEMBL1221342, “Synthesis and in vitro antitumor activity of new 4,5-dihydropyrazole derivatives” (Bioorg Med Chem, 2010).
# Experiments:
# SF-295 = assay: Growth inhibition of human SF295 cells after 48 hrs by SRB assay; format: functional; details: SF-295, 48 h
# In short: (§1)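 NCI 60-cell-line screen. Cells grown in RPMI1640 with 5% fetal calf serum and 2 mM L-glutamine, with inoculum density set by cell line. Preincubated 24 h, then given compound in DMSO at 10^-4 to 10^-8 M (five 10-fold steps) for 48 h continuous exposure. Growth measured by SRB protein assay. GI50, TGI and LC50 reported as –log molar.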
# NCI-H322M = assay: Growth inhibition of human NCI-H322M cells after 48 hrs by SRB assay; format: functional; in short: as §1
# PC-3 = assay: Growth inhibition of human PC3 cells after 48 hrs by SRB assay; format: functional; details: PC-3, 48 h; in short: as §1
# 786-0 = assay: Growth inhibition of human 786-0 cells after 48 hrs by SRB assay; format: functional; details: 786-0, 48 h; in short: as §1
# HOP-62 = assay: Growth inhibition of human HOP62 cells after 48 hrs by SRB assay; format: functional; details: HOP-62, 48 h; in short: as §1
# HL-60(TB) = assay: Growth inhibition of human HL-60(TB) cells after 48 hrs by SRB assay; format: functional; details: HL-60, 48 h
# In short: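 NCI 60-cell-line screen: cells grown in RPMI1640 with 5% fetal calf serum and 2 mM L-glutamine, preincubated 24 h, then exposed to compound in DMSO at five concentrations (10^-4 to 10^-8 M) for 48 h continuous exposure. Growth estimated by sulforhodamine B protein assay; reported as pGI50 (-log molar concentration inhibiting net cell growth by 50%).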
# OVCAR-4 = assay: Growth inhibition of human OVCAR4 cells after 48 hrs by SRB assay; format: functional; details: OVCAR-4, 48 h; in short: as §1
# NCI-H460 [1] = assay: Cytotoxicity against human NCI-H460 cells after 72 hrs by SRB assay; format: functional, cell-based; details: NCI-H460, 72 h
# In short: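 NCI-H460 (ATCC) cells seeded in 96-well plates in growth medium. Scalar drug concentrations added 24 h after plating, then 72 h exposure. Surviving cells stained with sulforhodamine B, OD read at 570 nm. IC50 (50% growth inhibition) fitted from dose–response curves. Mean ± SE of at least three independent experiments.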
# NCI-H460 [2] = assay: Growth inhibition of human NCI-H460 cells after 48 hrs by SRB assay; format: functional; details: NCI-H460, 48 h; in short: as §1
# MOLT-4 = assay: Growth inhibition of human MOLT4 cells after 48 hrs by SRB assay; format: functional; details: MOLT-4, 48 h; in short: as §1
# MCF7 = assay: Growth inhibition of human MCF7 cells after 48 hrs by SRB assay; format: functional; details: MCF7, 48 h; in short: as §1
# T47D = assay: Growth inhibition of human T47D cells after 48 hrs by SRB assay; format: functional; in short: as §1
# [3] = Growth inhibition of human Hs 578T cells after 48 hrs by SRB assay; format: functional; in short: as §1
# CAKI-1 = assay: Growth inhibition of human Caki1 cells after 48 hrs by SRB assay; format: functional; details: CAKI-1, 48 h; in short: as §1
# RXF 393 = assay: Growth inhibition of human RXF393 cells after 48 hrs by SRB assay; format: functional; details: RXF 393, 48 h; in short: as §1
# SW-620 = assay: Growth inhibition of human SW620 cells after 48 hrs by SRB assay; format: functional; details: SW-620, 48 h; in short: as §1
# SF-268 = assay: Growth inhibition of human SF268 cells after 48 hrs by SRB assay; format: functional; details: SF-268, 48 h; in short: as §1
# NCI/ADR-RES = assay: Growth inhibition of human NCI/ADR-RES cells after 48 hrs by SRB assay; format: functional; in short: as §1
# [4] = Growth inhibition of human […] cells after 48 hrs by SRB assay; format: functional; in short: as §1
# Malme-3M = assay: Growth inhibition of human MALME-3M cells after 48 hrs by SRB assay; format: functional; in short: as §1
# SR = assay: Growth inhibition of human SR cells after 48 hrs by SRB assay; format: functional; in short: as §1
# KM12 = assay: Growth inhibition of human KM12 cells after 48 hrs by SRB assay; format: functional; details: KM12, 48 h; in short: as §1
# A498 = assay: Growth inhibition of human A498 cells after 48 hrs by SRB assay; format: functional; details: A498, 48 h; in short: as §1
# HT-29 = assay: Growth inhibition of human HT-29 cells after 48 hrs by SRB assay; format: functional; details: HT-29, 48 h; in short: as §1
# OVCAR-8 = assay: Growth inhibition of human OVCAR8 cells after 48 hrs by SRB assay; format: functional; details: OVCAR-8, 48 h; in short: as §1
# OVCAR-3 = assay: Growth inhibition of human OVCAR-3 cells after 48 hrs by SRB assay; format: functional; details: OVCAR-3, 48 h; in short: as §1
# EKVX = assay: Growth inhibition of human EKVX cells after 48 hrs by SRB assay; format: functional; in short: as §1
# MDA-MB-435 = assay: Growth inhibition of human MDA-MB-435 cells after 48 hrs by SRB assay; format: functional; details: MDA-MB-435, 48 h; in short: as §1
# SK-MEL-28 = assay: Growth inhibition of human SK-MEL-28 cells after 48 hrs by SRB assay; format: functional; details: SK-MEL-28, 48 h; in short: as §1
# IGROV-1 = assay: Growth inhibition of human IGROV1 cells after 48 hrs by SRB assay; format: functional; details: IGROV-1, 48 h; in short: as §1
# DU-145 = assay: Growth inhibition of human DU145 cells after 48 hrs by SRB assay; format: functional; details: DU-145, 48 h; in short: as §1
# HCT-116 = assay: Growth inhibition of human HCT116 cells after 48 hrs by SRB assay; format: functional; details: HCT-116, 48 h; in short: as §1
# M14 = assay: Growth inhibition of human M14 cells after 48 hrs by SRB assay; format: functional; details: M14, 48 h; in short: as §1
# HCT-15 = assay: Growth inhibition of human HCT15 cells after 48 hrs by SRB assay; format: functional; details: HCT-15, 48 h; in short: as §1
# CCRF-CEM = assay: Growth inhibition of human CCRF-CEM cells after 48 hrs by SRB assay; format: functional; in short: as §1
# SNB-75 = assay: Growth inhibition of human SNB75 cells after 48 hrs by SRB assay; format: functional; details: SNB-75, 48 h; in short: as §1
smiles,measurement,setting,value
COc1cc(C2CC(c3ccc(N(C)C)cc3)=NN2C(C)=O)cc(OC)c1OC (centres undefined),GI50,SF-295,0.158 µM
same,TGI,SF-295; read-out: pTGI (converted),0.631 µM
same,GI50,NCI-H322M,3.98 µM
same,TGI,NCI-H322M; read-out: pTGI (converted),63.1 µM
same,GI50,PC-3,0.501 µM
same,TGI,PC-3; read-out: pTGI (converted),> 100 µM
same,GI50,786-0,1.26 µM
same,TGI,786-0; read-out: pTGI (converted),63.1 µM
same,GI50,HOP-62,0.794 µM
same,TGI,HOP-62; read-out: pTGI (converted),> 100 µM
same,GI50,HL-60(TB),1 µM
same,TGI,HL-60(TB); read-out: pTGI (converted),6.31 µM
same,GI50,OVCAR-4,3.98 µM
same,TGI,OVCAR-4; read-out: pTGI (converted),> 100 µM
same,IC50,NCI-H460 [1],1.8 µM
same,GI50,NCI-H460 [2],0.631 µM
same,TGI,NCI-H460 [2]; read-out: pTGI (converted),> 100 µM
same,GI50,MOLT-4,3.16 µM
same,TGI,MOLT-4; read-out: pTGI (converted),> 100 µM
same,GI50,MCF7,0.398 µM
same,TGI,MCF7; read-out: pTGI (converted),> 100 µM
same,GI50,T47D,6.31 µM
same,TGI,T47D; read-out: pTGI (converted),> 100 µM
same,GI50,[3],0.398 µM
same,TGI,[3]; read-out: pTGI (converted),3.16 µM
same,GI50,CAKI-1,0.501 µM
same,TGI,CAKI-1; read-out: pTGI (converted),> 100 µM
same,GI50,RXF 393,1.58 µM
same,TGI,RXF 393; read-out: pTGI (converted),5.01 µM
same,GI50,SW-620,0.501 µM
same,TGI,SW-620; read-out: pTGI (converted),> 100 µM
same,GI50,SF-268,2.51 µM
same,TGI,SF-268; read-out: pTGI (converted),> 100 µM
same,GI50,NCI/ADR-RES,0.316 µM
same,TGI,NCI/ADR-RES; read-out: pTGI (converted),1.26 µM
same,GI50,[4],3.16 µM
same,TGI,[4]; read-out: pTGI (converted),15.8 µM
same,GI50,Malme-3M,> 100 µM
same,TGI,Malme-3M; read-out: pTGI (converted),> 100 µM
same,GI50,SR,0.631 µM
same,TGI,SR; read-out: pTGI (converted),> 100 µM
same,GI50,KM12,0.794 µM
same,TGI,KM12; read-out: pTGI (converted),31.6 µM
same,GI50,A498,2.51 µM
same,TGI,A498; read-out: pTGI (converted),20 µM
same,GI50,HT-29,0.398 µM
same,TGI,HT-29; read-out: pTGI (converted),15.8 µM
same,GI50,OVCAR-8,5.01 µM
same,TGI,OVCAR-8; read-out: pTGI (converted),> 100 µM
same,GI50,OVCAR-3,0.251 µM
same,TGI,OVCAR-3; read-out: pTGI (converted),1 µM
same,GI50,EKVX,5.01 µM
same,TGI,EKVX; read-out: pTGI (converted),> 100 µM
same,GI50,MDA-MB-435,0.2 µM
same,TGI,MDA-MB-435; read-out: pTGI (converted),0.631 µM
same,GI50,SK-MEL-28,15.8 µM
same,TGI,SK-MEL-28; read-out: pTGI (converted),> 100 µM
same,GI50,IGROV-1,2.51 µM
same,GI50,DU-145,2 µM
same,TGI,DU-145; read-out: pTGI (converted),12.6 µM
same,GI50,HCT-116,0.501 µM
same,TGI,HCT-116; read-out: pTGI (converted),20 µM
same,GI50,M14,0.501 µM
same,TGI,M14; read-out: pTGI (converted),2.51 µM
same,GI50,HCT-15,0.631 µM
same,GI50,CCRF-CEM,2.51 µM
same,TGI,CCRF-CEM; read-out: pTGI (converted),> 100 µM
same,GI50,SNB-75,0.794 µM
same,TGI,SNB-75; read-out: pTGI (converted),> 100 µM
